Experiment [1] addresses T1, LPA1 (Homo sapiens, UniProt Q92633). As to conditions: read-out: IC50 LPA1; previously reported antagonists; NE no effect; cited from earlier work.
The target in experiment [2] is T2, LPA2 (Homo sapiens, UniProt Q9HBW0). The note with it: previously reported antagonists, cited from earlier work; for IC50: read-out: IC50 LPA2, NE no effect.
Experiment [3] has as its target T3, LPA5 (Homo sapiens, UniProt Q9H1C0). The note with it: read-out: IC50 LPA5; previously reported antagonists; NE no effect; cited from earlier work.
Experiment [4] concerns the target T4, LPA3 (Homo sapiens, UniProt Q9UBY5).
T4 sequence (Q9UBY5 1-353): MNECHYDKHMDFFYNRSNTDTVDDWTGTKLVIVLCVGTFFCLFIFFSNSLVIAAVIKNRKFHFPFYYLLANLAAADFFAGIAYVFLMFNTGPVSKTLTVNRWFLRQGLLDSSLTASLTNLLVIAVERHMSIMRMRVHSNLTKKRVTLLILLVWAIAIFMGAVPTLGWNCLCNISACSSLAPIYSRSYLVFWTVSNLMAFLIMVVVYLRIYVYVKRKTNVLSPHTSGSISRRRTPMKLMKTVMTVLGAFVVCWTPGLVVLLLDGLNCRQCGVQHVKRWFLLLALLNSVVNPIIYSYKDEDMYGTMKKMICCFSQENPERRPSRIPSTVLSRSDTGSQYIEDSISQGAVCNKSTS
As to conditions: previously reported antagonists, cited from earlier work.

Experiment [5] addresses T5, LPA4 (Homo sapiens, UniProt Q99677). As to conditions: read-out: IC50 LPA4; previously reported antagonists; NE no effect; cited from earlier work.
Experiment [6] deals with T4, LPA3. Nature of the experiment: LPA receptor-promoted intracellular Ca2+ mobilization, LPA3. The format is cell-based. The note with it: for % inhibition at 10μM: Table 3, LPA3 inhibition; for LPA3 antagonist activity (in words): Ca2+ assay.
For experiment [7], the target named is T5, LPA4. Kind of experiment: LPA receptor-promoted intracellular Ca2+ mobilization, LPA4. The format is cell-based. The note with it: read-out: IC50 LPA4; dose response. The gist of the method:
(§1)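 Cells stably expressing the given LPA receptor were plated and cultured overnight, then moved to serum-free medium for 4-6 h and loaded with fura-2. Intracellular Ca2+ was read on a plate fluorometer as the ratio of 520 nm emission under 340 vs 380 nm excitation. Test compounds were dissolved in methanol, diluted in buffer, and run in quadruplicate. IC50 was taken from concentration-response curves.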

The target in experiment [8] is T2, LPA2. Nature of the experiment: LPA receptor-promoted intracellular Ca2+ mobilization, LPA2. As to conditions: read-out: IC50 LPA2; dose response. Type of experiment: cell-based. In outline: as §1
In experiment [9] the target is T3, LPA5. Kind of experiment: LPA receptor-promoted intracellular Ca2+ mobilization, LPA5. As to conditions: for IC50: read-out: IC50 LPA5, dose response. The format is cell-based. The gist of the method: as §1
In experiment [10] the target is T1, LPA1. Kind of experiment: LPA receptor-promoted intracellular Ca2+ mobilization, LPA1. As to conditions: for LPA1 antagonist activity (in words): Ca2+ assay; for IC50: read-out: IC50 LPA1, dose response. The format is cell-based. The gist of the method:
as §1

[11] abbreviates: 10 μM compound against 200 nM LPA.

Entries after “also recorded” stand apart in the source; their conditions may differ. Where two headings read alike, the source gives them in different places. Where a SMILES comes first, the peptide text is derived from it. The star is where a group is joined. Dnp = O=[N+]([O-])c1ccc(*)c([N+](=O)[O-])c1 Where only a bound is given, the exact number is not on record here.

T2 sequence (Q9HBW0 whole entry, species assumed): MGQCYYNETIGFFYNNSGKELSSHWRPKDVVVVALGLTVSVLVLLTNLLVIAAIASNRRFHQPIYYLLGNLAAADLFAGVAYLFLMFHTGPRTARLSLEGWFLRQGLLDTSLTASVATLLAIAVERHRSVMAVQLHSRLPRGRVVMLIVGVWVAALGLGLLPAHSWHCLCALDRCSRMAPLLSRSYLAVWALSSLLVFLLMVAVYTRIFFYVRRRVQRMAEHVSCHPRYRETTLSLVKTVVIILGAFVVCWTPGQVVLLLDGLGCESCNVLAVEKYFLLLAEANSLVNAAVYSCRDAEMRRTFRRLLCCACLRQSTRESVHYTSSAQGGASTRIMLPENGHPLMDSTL
T1 sequence (Q92633 whole entry, species assumed): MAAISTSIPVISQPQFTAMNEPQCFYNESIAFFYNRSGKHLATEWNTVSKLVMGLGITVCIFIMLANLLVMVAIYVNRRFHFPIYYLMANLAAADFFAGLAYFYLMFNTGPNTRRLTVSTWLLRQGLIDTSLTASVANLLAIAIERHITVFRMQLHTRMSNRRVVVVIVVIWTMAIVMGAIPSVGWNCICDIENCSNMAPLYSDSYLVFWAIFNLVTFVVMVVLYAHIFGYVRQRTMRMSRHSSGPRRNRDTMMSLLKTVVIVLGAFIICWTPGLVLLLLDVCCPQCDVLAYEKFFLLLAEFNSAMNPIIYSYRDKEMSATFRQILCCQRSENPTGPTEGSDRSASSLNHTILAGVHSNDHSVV
T3 sequence (Q9H1C0 whole entry, species assumed): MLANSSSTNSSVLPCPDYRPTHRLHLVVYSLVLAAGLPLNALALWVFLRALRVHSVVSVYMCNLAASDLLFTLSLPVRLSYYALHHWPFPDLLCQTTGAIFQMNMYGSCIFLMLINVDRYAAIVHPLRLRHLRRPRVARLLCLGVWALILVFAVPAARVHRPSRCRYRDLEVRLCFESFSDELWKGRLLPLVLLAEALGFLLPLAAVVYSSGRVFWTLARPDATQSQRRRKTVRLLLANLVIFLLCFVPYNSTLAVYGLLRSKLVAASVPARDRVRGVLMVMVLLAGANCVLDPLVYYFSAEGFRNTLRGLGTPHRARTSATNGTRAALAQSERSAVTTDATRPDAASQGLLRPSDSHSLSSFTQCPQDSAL
T5 sequence (Q99677 whole entry, species assumed): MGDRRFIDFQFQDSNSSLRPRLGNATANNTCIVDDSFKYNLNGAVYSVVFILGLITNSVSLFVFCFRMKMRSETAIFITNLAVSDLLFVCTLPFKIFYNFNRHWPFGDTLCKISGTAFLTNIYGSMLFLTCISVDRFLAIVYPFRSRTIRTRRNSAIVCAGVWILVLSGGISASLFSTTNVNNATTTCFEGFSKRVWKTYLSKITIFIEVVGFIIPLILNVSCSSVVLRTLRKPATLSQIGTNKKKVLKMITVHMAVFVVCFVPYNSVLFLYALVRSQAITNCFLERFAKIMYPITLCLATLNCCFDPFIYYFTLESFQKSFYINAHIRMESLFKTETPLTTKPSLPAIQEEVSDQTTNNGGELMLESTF

Consider `O=C(O)/C=C/C(=O)Nc1cccc(NC(=O)/C=C/C(=O)O)c1C(=O)O` [Compound 3], for which the IC50 at LPA1 [1], on LPA5 [3] and on LPA4 [5] was more than 10 µM each time. Further, on LPA2 [2], the “Imax LPA2” value is recorded as 53.3%. Also, at LPA3 [4], the “Imax LPA3” value was 81.7%.
Turning to `O=C(O)c1ccc2c(c1)C(=O)N(c1cccc(Oc3ccc([N+](=O)[O-])cc3)c1)C2=O` [Compound 20], on LPA3 [6] (LPA3 IC50 versus compound 5), the “fold increase in potency compared to compound 5” value turned out to be 6 fold. Moreover, at LPA3 [6] (setting [11]), the “% inhibition at 10μM” value is recorded as more than 50%. For the same compound, the IC50 at LPA4 [7] and at LPA2 [8] was more than 10 µM throughout. The “LPA5 antagonist activity (in words)” value at LPA5 [9] (Ca2+ assay) is recorded as “LPA5 antagonist”. Moreover, at LPA1 [10], the “LPA1 antagonist activity (in words)” value is given as “LPA1 antagonists”.
For the compound `O=C1c2ccc(Oc3cccc([N+](=O)[O-])c3)cc2C(=O)N1Cc1cccnc1` [Compound 8], the “LPA3 antagonist activity (in words)” value at LPA3 [6] was “active”.
With `O=C(O)CN1C(=O)c2ccc(Oc3ccc([N+](=O)[O-])cc3)cc2C1=O` [Compound 11], the “LPA3 antagonist activity (in words)” value at LPA3 [6] was “no inhibition; also recorded: no activity”; at LPA3 [6] (listed as compound 11) it was “no antagonist activity”. Further, the IC50 is more than 10 µM at LPA3 [6] (read-out: IC50 LPA3, dose response, activation by 200 nM LPA); more than 10 µM at LPA4 [7]; more than 10 µM at LPA2 [8]; more than 10 µM at LPA5 [9]; more than 10 µM on LPA1 [10]. In addition, the inhibition at 10 µM on LPA3 [6] (read-out: Percent inhibiton at 10μM, Table 2, 10 μM compound against 200 nM LPA) was less than 10%.
Regarding `CC(=O)COc1ccc(NC(=O)CN2C(=O)c3ccc([N+](=O)[O-])cc3C2=O)cc1` [Compound 18], the “% inhibition at 10μM” value on LPA3 [6] (setting [11]) is “Agonist”.
Turning to `O=C(O)/C=C/C(=O)Nc1cccc(NC(=O)/C=C/C(=O)O)c1` [Compound 2], the IC50 on LPA5 [3] was more than 10 µM; on LPA3 [4] (read-out: IC50 LPA3, NE no effect), more than 10 µM; on LPA4 [5] it was more than 10 µM.
In the case of `Cc1ccc(Oc2ccc3c(c2)C(=O)N(CC(=O)O)C3=O)cc1` [Compound 12], the IC50 on LPA4 [7], at LPA2 [8] and at LPA5 [9] was more than 10 µM each time. In addition, the “LPA1 antagonist activity (in words)” value at LPA1 [10] is recorded as “LPA1 antagonists”.
Regarding `O=C(O)COc1ccc(N2C(=O)c3ccc(Oc4cccc([N+](=O)[O-])c4)cc3C2=O)cc1` [Compound 6], on LPA3 [6] (setting [11]), the “% inhibition at 10μM” value is “agonist”.
On the same count and under the same terms, next, `O=C(O)CN1C(=O)c2ccc(C(=O)c3cccc([N+](=O)[O-])c3)cc2C1=O` [Compound 15]: “Agonist”.
On to `NCC(=O)N[C@@H](CSc1ccc([N+](=O)[O-])cc1[N+](=O)[O-])C(=O)N[C@@H](CCC(=O)O)C(=O)O` [Compound 1] (H-Gly-Cys(Dnp)-Glu-OH), for which the IC50 at LPA1 [1], on LPA2 [2], on LPA5 [3] and on LPA4 [5] was more than 10 µM in each case. The “Imax LPA3” value at LPA3 [4] is 69.8%.
On to `O=C(O)/C=C/C(=O)Nc1ccc(Oc2cccc(Oc3ccc(NC(=O)/C=C/C(=O)O)cc3)c2)cc1` [Compound 4], for which the IC50 at LPA5 [3] and at LPA4 [5] was more than 10 µM throughout.
With `Cc1ccc(Oc2ccc3c(c2)C(=O)N(CC2CCCO2)C3=O)cc1` (stereo not shown) [Compound 14], the “LPA3 antagonist activity (in words)” value at LPA3 [6] is reported as “not active”.
As for `O=C(O)CN1C(=O)c2ccc(Oc3cccc([N+](=O)[O-])c3)cc2C1=O` [Compound 5, [5-(3-nitrophenoxy)-1,3-dioxo-1,3-dihydro-2-isoindol-2-yl]acetic acid], the IC50 on LPA1 [1], at LPA4 [7], on LPA2 [8], at LPA2 [2], at LPA5 [9] and on LPA5 [3] was more than 10 µM each time. In addition, the IC50 on LPA1 [10] and on LPA4 [5] was more than 10 µM in each case.

The record behind these values is PMC2771199 (Bioorganic & medicinal chemistry, 2009).
